Experimental data as given in ChEMBL document CHEMBL3877303 (J Med Chem, 2017).

Legend:
[1] = molecular target: T1, Mast/stem cell growth factor receptor Kit (Homo sapiens, UniProt P10721); conditions: BaF3
[2] = molecular target: BCR/ABL p210 fusion protein (Homo sapiens, UniProt A1Z199); test: Inhibition of human BCR/ABL p210 fusion protein expressed in BAF3 cells assessed as growth inhibition measured after 72 hrs by CellTiter-Glo or CCK8 assay; assay type: cell-based
How it was run: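 Seeded at 1 to 2.5×10^4 cells/mL with various compound concentrations, 72 h. Viability read by CellTiter-Glo luminescence or CCK-8 absorbance (450/655 nm), normalized to DMSO control, GI50 from curve fit, triplicate testing.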

[3] = Growth inhibition of mouse BAF3 cells measured after 72 hrs by CellTiter-Glo or CCK8 assay; assay type: cell-based
How it was run: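 Cells at 1 to 2.5×10^4 cells/mL were incubated with a range of compound concentrations for 72 h. Viability was read by CellTiter-Glo luminescence or CCK-8 absorbance (450/655 nm) and normalized to DMSO control. GI50 came from curve fitting, with triplicate testing.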

[4] = molecular target: T1, Mast/stem cell growth factor receptor Kit; test: Inhibition of recombinant C-terminal polyhistidine-tagged human c-KIT expressed in mammalian expression system using Tyr 06 peptide as substrate measured after 1hr by FRET based Z'Lyte assay

T1 sequence (P10721 whole entry, the tested form may be a part): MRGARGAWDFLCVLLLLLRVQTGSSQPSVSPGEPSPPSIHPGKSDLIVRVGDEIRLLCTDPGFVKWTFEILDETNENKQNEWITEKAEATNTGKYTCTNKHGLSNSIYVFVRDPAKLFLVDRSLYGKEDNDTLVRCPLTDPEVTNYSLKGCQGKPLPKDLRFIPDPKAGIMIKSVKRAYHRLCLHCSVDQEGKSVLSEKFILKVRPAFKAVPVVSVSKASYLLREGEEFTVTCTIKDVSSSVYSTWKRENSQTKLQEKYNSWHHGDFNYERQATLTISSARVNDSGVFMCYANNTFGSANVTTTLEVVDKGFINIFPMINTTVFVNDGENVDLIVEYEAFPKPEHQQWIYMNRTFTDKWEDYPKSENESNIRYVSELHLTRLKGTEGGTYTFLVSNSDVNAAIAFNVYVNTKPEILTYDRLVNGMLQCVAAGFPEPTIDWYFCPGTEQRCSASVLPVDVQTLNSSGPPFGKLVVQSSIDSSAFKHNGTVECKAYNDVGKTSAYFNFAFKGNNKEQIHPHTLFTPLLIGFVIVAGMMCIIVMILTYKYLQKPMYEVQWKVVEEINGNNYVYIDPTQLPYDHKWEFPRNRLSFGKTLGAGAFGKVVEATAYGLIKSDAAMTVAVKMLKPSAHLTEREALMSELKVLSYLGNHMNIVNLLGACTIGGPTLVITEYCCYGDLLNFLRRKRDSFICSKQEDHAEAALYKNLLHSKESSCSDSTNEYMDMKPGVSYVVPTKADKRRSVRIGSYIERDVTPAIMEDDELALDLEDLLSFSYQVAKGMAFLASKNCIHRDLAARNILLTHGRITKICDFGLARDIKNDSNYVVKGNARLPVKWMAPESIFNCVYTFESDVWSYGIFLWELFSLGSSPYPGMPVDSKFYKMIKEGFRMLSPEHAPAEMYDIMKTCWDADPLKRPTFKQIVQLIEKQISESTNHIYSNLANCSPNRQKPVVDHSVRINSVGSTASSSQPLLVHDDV
Sequence of BCR/ABL p210 fusion protein (A1Z199 1-97): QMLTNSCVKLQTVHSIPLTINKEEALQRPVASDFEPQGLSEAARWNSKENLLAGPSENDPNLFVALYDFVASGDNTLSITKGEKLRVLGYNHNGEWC

Structure (SMILES)	GI50 [1] [nM]	GI50 [2] [nM]	IC50 [4] [nM]	GI50 at 72 h [3] [µM]
Cc1ccc(NC(=O)c2ccc(CN3CCN(C)CC3)c(C(F)(F)F)c2)cc1OC1CCN(S(=O)(=O)c2ccccc2)CC1	600	4770	–	5.1
COc1ccc(NC(=O)c2ccc(CN3CCN(C)CC3)c(C(F)(F)F)c2)cc1OC1CCN(C(=O)c2cccnc2)CC1	> 10000	8410	–	> 10
Cc1ccc(NC(=O)c2ccc(CN3CCN(C)CC3)c(C(F)(F)F)c2)cc1OC1CCN(C(=O)c2cnc3ccccc3c2)CC1	320	86	–	1.3
Cc1ccc(NC(=O)c2ccc(CN3CCN(C)CC3)c(C(F)(F)F)c2)cc1OCCNC(=O)c1cccnc1	3300	1550	–	> 10
Cc1ccc(NC(=O)c2ccc(CN3CCN(C)CC3)cc2)cc1OC1CCN(C(=O)c2cccnc2)CC1	> 5000	8780	–	> 10
Cc1ccc(NC(=O)c2ccc(CN3CCN(C)CC3)c(C(F)(F)F)c2)cc1OC1CCN(C(=O)c2ccsc2)CC1	26	135	–	1.48
Cc1ccc(NC(=O)c2ccc(CN3CCN(C)CC3)c(C(F)(F)F)c2)cc1OC1CCN(C(=O)c2ccoc2)CC1	270	153	–	> 10
Cc1ccc(NC(=O)c2ccc(CN3CCN(C)CC3)c(C(F)(F)F)c2)cc1OC1CCN(C(=O)c2cccnc2)CC1	220	164	–	> 10
Cc1ccc(NC(=O)c2ccc(CN3CCN(C)CC3)c(C(F)(F)F)c2)cc1OC1CCN(C(=O)c2ccc(=O)[nH]c2)CC1	1600	1970	–	> 10
Cc1ccc(NC(=O)c2ccc(CN3CCN(C)CC3)c(C(F)(F)F)c2)cc1OC1CCN(C(=O)CN(C)C)CC1	1630	3070	–	> 10
CN1CCN(Cc2ccc(C(=O)Nc3ccc(Cl)c(OC4CCN(C(=O)c5cccnc5)CC4)c3)cc2C(F)(F)F)CC1	340	253	–	> 10
CCC(=O)N1CCC(Oc2cc(NC(=O)c3ccc(CN4CCN(C)CC4)c(C(F)(F)F)c3)ccc2C)CC1	300	998	–	> 10
Cc1ccc(NC(=O)c2ccc(CN3CCN(C)CC3)c(C(F)(F)F)c2)cc1OC1CCN(C(=O)c2ccccc2)CC1	550	635	–	4.73
Cc1ccc(NC(=O)c2ccc(CN3CCN(C)CC3)c(C(F)(F)F)c2)cc1OC1CCN(C(=O)Cc2cccnc2)CC1	780	5520	–	6.49
Cc1ccc(NC(=O)c2ccc(CN3CCN(C)CC3)c(C(F)(F)F)c2)cc1OCC1CCN(C(=O)c2cccnc2)C1 (configuration not stated)	3820	4940	–	3.98
Cc1ccc(NC(=O)c2ccc(CN3CCN(C)CC3)c(C(F)(F)F)c2)cc1OCC1CN(C(=O)c2cccnc2)C1	2860	5400	–	1.07
Cc1ccc(NC(=O)c2ccc(CN3CCN(C)CC3)c(C(F)(F)F)c2)cc1OC1CCN(C(=O)c2cnccc2C)CC1	210	203	336	2.68
C=CC(=O)N1CCC(Oc2cc(NC(=O)c3ccc(CN4CCN(C)CC4)c(C(F)(F)F)c3)ccc2C)CC1	–	427	–	> 10
Cc1ccc(NC(=O)c2ccc(CN3CCN(C)CC3)c(C(F)(F)F)c2)cc1OC1CCN(C(=O)c2ccncc2)CC1	170	88	256	> 10

Continued, in another order:

GI50 [1] [nM]	GI50 [2] [nM]	IC50 [4] [nM]	Structure (SMILES)	GI50 at 72 h [3] [µM]
62	2760	–	Cc1ccc(NC(=O)c2ccc(CN3CCN(C)CC3)c(C(F)(F)F)c2)cc1OC1CCN(C(=O)c2cccnc2Cl)CC1	2.72
28	79	214	Cc1cncc(C(=O)N2CCC(Oc3cc(NC(=O)c4ccc(CN5CCN(C)CC5)c(C(F)(F)F)c4)ccc3C)CC2)c1	0.8
2500	3220	–	Cc1ccc(NC(=O)c2ccc(CN3CCN(C)CC3)c(C(F)(F)F)c2)cc1OC1CCN(c2ncccn2)CC1	8.1
370	2210	–	Cc1ccc(NC(=O)c2ccc(CN3CCN(C)CC3)c(C(F)(F)F)c2)cc1OC1CCN(C(=O)c2cccnc2C)CC1	0.54
190	773	–	COc1cc2ncnc(N3CCC(Oc4cc(NC(=O)c5ccc(CN6CCN(C)CC6)c(C(F)(F)F)c5)ccc4C)CC3)c2cc1OC	1.2
200	168	–	Cc1ccc(NC(=O)c2ccc(CN3CCN(C)CC3)c(C(F)(F)F)c2)cc1OC1CCN(C(=O)c2cnc(N)nc2)CC1	> 10
200	72	644	Cc1ccc(NC(=O)c2ccc(CN3CCN(C)CC3)c(C(F)(F)F)c2)cc1OC1CCN(C(=O)c2ccccn2)CC1	> 10
37	219	–	Cc1ccc(NC(=O)c2ccc(CN3CCN(C)CC3)c(C(F)(F)F)c2)cc1OC1CCN(C(=O)c2cncc(Cl)c2)CC1	2.87
63	2000	–	Cc1ccc(NC(=O)c2ccc(CN3CCN(C)CC3)c(C(F)(F)F)c2)cc1OC1CCN(C(=O)c2cccnc2F)CC1	1.52
